The inhibition is the percentage by which the read-out fell short of the control.

For three compounds, inhibition and fold change (FC) results are on record in ChEMBL document CHEMBL5653631, “A Potent and Selective ULK1 Inhibitor Suppresses Autophagy and Sensitizes Cancer Cells to Nutrient Stress” (iScience, 2018).

Test [1] addresses T1, SNF-related serine/threonine-protein kinase (Homo sapiens) (UniProt Q9NRH2).
T1 sequence (whole entry): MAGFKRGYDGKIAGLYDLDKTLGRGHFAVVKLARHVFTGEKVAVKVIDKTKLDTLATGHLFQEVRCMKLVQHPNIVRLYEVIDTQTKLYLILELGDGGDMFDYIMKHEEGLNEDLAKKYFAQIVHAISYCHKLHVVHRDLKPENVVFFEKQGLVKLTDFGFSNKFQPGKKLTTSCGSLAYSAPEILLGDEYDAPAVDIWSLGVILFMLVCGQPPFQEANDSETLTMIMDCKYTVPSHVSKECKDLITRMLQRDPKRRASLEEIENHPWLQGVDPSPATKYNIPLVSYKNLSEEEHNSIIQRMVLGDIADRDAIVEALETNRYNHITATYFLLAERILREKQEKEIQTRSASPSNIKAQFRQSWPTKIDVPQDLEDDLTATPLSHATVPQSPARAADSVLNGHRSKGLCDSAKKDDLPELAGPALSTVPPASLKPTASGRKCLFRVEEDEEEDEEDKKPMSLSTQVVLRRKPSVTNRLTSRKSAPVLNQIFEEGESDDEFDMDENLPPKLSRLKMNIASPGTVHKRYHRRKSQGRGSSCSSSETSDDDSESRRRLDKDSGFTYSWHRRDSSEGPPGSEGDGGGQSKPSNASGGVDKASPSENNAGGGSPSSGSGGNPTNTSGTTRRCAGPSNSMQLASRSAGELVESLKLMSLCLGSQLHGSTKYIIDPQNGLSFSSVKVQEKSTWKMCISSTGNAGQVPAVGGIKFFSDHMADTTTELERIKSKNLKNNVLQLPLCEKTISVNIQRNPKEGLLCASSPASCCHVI
Briefly: Inhibition of human recombinant SNRK at 15 nM in presence of ATP by radiometric assay relative to control.

Test [2] deals with T2, Testis-specific serine/threonine-protein kinase 1 (Homo sapiens) (UniProt Q9BXA7).
T2 sequence (whole entry): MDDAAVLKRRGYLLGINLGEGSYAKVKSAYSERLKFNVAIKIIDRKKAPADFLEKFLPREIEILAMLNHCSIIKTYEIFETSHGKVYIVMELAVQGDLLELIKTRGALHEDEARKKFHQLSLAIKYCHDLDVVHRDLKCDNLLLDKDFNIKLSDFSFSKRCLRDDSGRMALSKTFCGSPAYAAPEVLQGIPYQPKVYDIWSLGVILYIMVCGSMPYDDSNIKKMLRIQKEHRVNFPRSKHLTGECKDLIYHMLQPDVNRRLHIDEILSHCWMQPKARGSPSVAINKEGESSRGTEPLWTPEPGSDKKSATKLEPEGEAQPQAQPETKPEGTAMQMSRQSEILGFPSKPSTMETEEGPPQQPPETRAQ
As to the kind of experiment: Inhibition of human recombinant TSSK1 at 15 nM related to control ULK1.

Test [3] deals with T3, Serine/threonine-protein kinase TAO2 (Homo sapiens) (UniProt Q9UL54).
T3 sequence (whole entry): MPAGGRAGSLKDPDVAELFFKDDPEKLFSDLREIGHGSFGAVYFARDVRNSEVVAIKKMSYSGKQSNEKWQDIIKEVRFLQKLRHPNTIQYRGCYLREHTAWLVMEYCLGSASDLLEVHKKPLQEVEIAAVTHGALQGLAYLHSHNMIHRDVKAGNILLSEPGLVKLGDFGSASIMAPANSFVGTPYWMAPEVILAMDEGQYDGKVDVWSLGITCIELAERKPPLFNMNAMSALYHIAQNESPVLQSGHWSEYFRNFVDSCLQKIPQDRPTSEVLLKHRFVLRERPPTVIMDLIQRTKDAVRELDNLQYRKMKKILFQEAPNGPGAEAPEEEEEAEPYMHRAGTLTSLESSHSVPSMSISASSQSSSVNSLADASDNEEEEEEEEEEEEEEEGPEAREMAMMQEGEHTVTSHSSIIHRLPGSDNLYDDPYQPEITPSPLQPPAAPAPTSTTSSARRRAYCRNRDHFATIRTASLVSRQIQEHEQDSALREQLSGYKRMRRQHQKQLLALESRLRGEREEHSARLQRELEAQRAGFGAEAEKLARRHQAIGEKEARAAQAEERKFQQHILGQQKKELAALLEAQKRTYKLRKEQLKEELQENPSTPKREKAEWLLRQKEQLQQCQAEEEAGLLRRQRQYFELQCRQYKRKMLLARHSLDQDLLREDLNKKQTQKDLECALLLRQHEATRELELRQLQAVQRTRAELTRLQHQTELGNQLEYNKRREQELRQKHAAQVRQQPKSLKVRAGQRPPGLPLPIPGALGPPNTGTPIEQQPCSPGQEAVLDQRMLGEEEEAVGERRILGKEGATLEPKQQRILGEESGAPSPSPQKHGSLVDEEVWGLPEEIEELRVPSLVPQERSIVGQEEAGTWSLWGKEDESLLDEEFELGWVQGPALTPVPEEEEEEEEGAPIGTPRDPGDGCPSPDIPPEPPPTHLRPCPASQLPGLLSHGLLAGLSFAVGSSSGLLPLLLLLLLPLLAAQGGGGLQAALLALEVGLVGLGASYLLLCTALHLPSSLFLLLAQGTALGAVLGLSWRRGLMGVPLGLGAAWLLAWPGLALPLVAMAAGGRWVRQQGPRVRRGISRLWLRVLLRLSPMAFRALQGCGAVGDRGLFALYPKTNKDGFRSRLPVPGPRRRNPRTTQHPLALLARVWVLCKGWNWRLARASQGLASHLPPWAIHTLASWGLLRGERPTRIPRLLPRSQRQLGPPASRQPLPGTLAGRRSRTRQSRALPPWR
Briefly: Inhibition of human recombinant TAO2 at 40 nM related to control ULK1.

Test [4] has as its target Dual specificity mitogen-activated protein kinase kinase 1 (Homo sapiens) (UniProt Q02750). Briefly: Inhibition of human recombinant MAP2K1 at 500 nM in presence of ATP by radiometric assay relative to control.
In test [5] the target is Serine/threonine-protein kinase WNK3 (Homo sapiens) (UniProt Q9BYP7). As to the kind of experiment: Inhibition of human recombinant Wnk3 at 500 nM related to control ULK1.
Serine/threonine-protein kinase WNK3 (Homo sapiens), sequence (Q9BYP7 whole entry): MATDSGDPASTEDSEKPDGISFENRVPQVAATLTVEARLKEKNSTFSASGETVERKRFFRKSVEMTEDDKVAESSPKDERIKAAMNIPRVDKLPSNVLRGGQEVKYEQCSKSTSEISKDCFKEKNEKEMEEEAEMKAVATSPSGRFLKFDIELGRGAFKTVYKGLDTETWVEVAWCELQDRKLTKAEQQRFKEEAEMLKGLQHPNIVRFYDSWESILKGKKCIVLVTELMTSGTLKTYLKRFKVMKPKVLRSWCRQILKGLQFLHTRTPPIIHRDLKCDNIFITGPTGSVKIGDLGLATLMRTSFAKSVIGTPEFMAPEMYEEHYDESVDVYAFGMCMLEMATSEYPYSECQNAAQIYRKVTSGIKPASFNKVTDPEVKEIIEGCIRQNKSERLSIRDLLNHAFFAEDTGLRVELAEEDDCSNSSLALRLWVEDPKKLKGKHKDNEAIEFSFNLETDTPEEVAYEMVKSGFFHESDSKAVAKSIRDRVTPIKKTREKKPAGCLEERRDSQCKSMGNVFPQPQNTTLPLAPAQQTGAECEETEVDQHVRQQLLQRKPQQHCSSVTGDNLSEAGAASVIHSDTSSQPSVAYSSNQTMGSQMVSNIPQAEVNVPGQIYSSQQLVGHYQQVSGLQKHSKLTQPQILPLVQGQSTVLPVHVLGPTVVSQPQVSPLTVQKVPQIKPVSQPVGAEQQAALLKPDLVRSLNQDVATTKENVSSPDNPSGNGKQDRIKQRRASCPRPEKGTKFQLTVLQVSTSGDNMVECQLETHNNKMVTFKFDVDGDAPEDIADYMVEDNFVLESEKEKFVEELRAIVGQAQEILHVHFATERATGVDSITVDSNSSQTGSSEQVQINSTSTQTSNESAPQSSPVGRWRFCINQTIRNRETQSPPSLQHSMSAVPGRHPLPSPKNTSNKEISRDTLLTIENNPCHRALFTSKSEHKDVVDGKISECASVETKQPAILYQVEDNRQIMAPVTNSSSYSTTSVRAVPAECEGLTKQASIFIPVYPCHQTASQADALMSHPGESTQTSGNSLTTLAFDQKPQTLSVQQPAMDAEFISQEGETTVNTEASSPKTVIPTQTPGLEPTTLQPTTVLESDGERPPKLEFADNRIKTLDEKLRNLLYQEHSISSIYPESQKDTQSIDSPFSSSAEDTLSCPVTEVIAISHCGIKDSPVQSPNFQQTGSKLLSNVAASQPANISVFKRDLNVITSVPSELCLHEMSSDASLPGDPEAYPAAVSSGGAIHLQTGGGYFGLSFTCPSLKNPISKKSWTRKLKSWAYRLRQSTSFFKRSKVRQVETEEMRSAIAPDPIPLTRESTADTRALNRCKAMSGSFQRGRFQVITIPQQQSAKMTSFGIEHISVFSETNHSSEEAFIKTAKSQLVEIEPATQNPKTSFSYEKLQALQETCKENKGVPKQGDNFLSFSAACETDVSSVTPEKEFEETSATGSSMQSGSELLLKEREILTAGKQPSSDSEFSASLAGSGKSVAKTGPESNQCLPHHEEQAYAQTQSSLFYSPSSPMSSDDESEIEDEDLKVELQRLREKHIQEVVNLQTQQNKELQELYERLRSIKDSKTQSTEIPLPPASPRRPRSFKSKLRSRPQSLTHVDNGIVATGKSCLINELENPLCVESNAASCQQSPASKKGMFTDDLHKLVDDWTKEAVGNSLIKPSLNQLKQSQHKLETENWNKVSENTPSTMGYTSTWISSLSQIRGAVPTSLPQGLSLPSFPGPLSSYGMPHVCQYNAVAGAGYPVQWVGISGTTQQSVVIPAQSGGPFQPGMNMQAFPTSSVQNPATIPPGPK
Test [6] has as its target Tyrosine-protein kinase ABL2 (Homo sapiens) (UniProt P42684). Briefly: Inhibition of human recombinant ABL2 at 500 nM in presence of ATP by radiometric assay relative to control. Put shortly: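 Panel of 327 recombinant human kinases in radiometric activity assays, each screened in duplicate at a single inhibitor concentration; percent activity remaining relative to vehicle control, percent inhibition taken as 100 minus activity remaining.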

The target of test [7] is Serine/threonine-protein kinase PAK 2 (Homo sapiens) (UniProt Q13177). Briefly: Inhibition of human recombinant PAK2 at 500 nM related to control ULK1.
Serine/threonine-protein kinase PAK 2 (Homo sapiens), sequence (Q13177 whole entry): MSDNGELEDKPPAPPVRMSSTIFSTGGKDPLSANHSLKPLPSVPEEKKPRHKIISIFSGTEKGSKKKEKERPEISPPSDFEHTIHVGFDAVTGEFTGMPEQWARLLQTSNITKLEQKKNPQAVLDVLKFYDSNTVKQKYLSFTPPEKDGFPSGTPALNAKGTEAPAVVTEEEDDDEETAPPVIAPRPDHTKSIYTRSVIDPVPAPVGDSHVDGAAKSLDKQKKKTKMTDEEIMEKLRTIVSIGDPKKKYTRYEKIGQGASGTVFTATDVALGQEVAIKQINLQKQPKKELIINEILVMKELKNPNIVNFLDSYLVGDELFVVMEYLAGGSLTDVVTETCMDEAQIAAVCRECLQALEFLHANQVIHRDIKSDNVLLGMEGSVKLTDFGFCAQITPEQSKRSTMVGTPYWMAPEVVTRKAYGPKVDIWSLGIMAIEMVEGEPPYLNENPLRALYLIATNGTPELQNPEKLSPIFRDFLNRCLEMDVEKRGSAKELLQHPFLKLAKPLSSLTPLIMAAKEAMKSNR

Dual specificity mitogen-activated protein kinase kinase 1 (Homo sapiens), sequence (Q02750 whole entry): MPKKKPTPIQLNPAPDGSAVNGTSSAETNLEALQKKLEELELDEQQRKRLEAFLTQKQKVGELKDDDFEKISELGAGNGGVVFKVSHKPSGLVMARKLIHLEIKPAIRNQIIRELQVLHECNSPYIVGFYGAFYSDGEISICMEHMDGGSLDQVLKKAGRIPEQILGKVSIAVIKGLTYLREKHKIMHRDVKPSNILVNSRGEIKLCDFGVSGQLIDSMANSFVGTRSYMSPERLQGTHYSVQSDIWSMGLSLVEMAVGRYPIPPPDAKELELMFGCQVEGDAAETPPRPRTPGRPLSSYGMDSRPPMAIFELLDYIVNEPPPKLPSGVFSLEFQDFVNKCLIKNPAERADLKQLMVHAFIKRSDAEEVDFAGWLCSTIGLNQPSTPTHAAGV
Tyrosine-protein kinase ABL2 (Homo sapiens), sequence (P42684 whole entry): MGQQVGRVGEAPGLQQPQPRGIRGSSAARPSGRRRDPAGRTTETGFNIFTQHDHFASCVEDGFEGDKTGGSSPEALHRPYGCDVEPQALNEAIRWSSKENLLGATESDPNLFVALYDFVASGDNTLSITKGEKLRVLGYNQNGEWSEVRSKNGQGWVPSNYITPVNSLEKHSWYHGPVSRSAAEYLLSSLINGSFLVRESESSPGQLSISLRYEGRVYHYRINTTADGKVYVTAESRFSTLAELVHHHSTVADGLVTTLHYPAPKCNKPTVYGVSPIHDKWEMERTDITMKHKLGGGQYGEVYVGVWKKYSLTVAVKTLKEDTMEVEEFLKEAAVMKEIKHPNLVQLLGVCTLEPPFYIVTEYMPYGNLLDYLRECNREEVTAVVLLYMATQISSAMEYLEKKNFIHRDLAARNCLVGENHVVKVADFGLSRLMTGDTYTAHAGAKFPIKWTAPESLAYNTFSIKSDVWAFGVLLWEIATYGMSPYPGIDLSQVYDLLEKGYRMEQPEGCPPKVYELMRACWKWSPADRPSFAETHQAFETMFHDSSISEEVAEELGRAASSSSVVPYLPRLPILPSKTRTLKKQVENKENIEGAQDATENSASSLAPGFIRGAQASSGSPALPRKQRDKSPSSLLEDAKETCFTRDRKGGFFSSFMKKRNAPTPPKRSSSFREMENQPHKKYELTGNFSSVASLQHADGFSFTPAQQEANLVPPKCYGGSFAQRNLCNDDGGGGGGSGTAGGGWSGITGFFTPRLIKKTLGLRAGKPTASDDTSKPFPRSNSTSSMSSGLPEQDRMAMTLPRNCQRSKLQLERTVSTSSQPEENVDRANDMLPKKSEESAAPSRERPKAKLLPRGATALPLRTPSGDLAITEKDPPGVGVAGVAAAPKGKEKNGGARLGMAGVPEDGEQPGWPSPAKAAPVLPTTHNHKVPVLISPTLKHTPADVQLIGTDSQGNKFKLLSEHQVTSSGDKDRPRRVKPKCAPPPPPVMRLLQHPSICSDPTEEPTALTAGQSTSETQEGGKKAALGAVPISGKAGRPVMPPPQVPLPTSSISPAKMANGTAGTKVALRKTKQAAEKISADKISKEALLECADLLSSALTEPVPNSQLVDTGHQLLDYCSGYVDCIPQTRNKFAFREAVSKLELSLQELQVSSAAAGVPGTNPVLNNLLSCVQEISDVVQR

For `CC(C)[C@H](NC(=O)c1cc(-c2cnn3cc(-c4ccc(OCCN5CCCCC5)cc4)cnc23)cs1)C(F)(F)F`, the inhibition in test [1] was determined as 8%. For the same compound, the fold change (FC) in test [2] worked out at 0.26.

Turning to `O=C(N[C@@H](C1CC1)C(F)(F)F)c1cc(-c2cnn3cc(-c4ccc(F)cc4)cnc23)cs1`, the fold change (FC) in test [3] was determined as 0.04.

`CNC(=O)c1ccccc1Oc1nc(Nc2cc(OC)c(OC)c(OC)c2)ncc1Br`: the inhibition in test [4] was determined as 0%; in test [6] it was 21%. Further, the fold change (FC) in test [5] stood at 0.08; in test [7], 0.19.
